Laboratory results taken from PubChem BioAssay AID588483 (Southern Research Specialized Biocontainment Screening …, 2011).
Where “and” joins values, the source holds several entries; their conditions need not be identical. Equal values may be shown once. Calls of active or inactive are those of the source.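 Rule for the calls: active = viability below 70% at any tested concentration, read as cytotoxicity; inactive = the rest.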

Legend:
[1] = viability loss of uninfected HEp-2 cells – cell-based, synthesized compounds, set 14, cytotoxicity control for RSV inhibitor project, dose response (AID 588483); settings: HEp-2 cell viability, luminescence (cytotoxicity counter-screen); at 150 µM (top of the series)
Procedure, shortened: (§1)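 Test system: uninfected HEp-2 human cells, no virus added. Input: 10,595 HEp-2 cells per well. Times: six-day compound exposure at 37 °C. Technique: ATP-based luminescence with CellTiter-Glo reagent. Measure: percent viability versus cell-control median, CC50 from four-parameter fit. Dosing: two-fold compound dilution series, 0.5% DMSO final. Replication: triplicate wells per compound concentration.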

[2] = tested on: HEp-2 cell viability, luminescence (cytotoxicity counter-screen); experiment: as above
Procedure, shortened: as §1

Compound | viability [1] | CC50 [2] [µM]
O=C(O)c1ccc(Cn2c(=O)n(Cc3ccc(C(=O)NCC4COC4)cc3)c(=O)c3ccccc32)cc1 | 119% (inactive) and 107% (inactive) | 
CN(C)c1ccc(Cn2c(=O)n(Cc3ccc(C(=O)NCC4COC4)cc3)c(=O)c3ccccc32)cc1 |  | 29.7
